Source: PubChem
The list is not random: actives were taken first. Their share in the collection is about 3.1%.
NS3 helicase inh = blocks Hepatitis C virus NS3 helicase unwinding; NS3 helicase DNA unwinding, Cy5 molecular beacon fluorescence; AID 1800; hit rate 0.56% among 290,000; inhibition, % at 10.9 µM;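 active means inhibition above the mean of all tested compounds plus 3 SD, set per campaign, cut at about 35% in these data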;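 further: 0% = DMSO wells and 100% = thioflavine S control wells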
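Test system: hepatitis C virus NS3 helicase domain fragment enzyme. Also added: annealed dual-labelled DNA beacon duplex, ATP-started. Timing: 60 min unwinding reaction at 25 °C after ATP addition. Technique: Cy5 fluorescence. Measure: % inhibition of unwinding.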
IMP-1 inh = blocks Pseudomonas aeruginosa IMP-1 metallo-beta-lactamase. purified IMP-1, nitrocefin hydrolysis, epi-absorbance fluorescence. inhibition, % at 5.6 µM. hit rate 0.45% among 290,000. AID 1556;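 active means inhibition above the mean plus 3 SD of all compounds in the same screening run, cut at about 4.5% in these data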;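 further: 0% = IMP-1 with DMSO and 100% = DMSO wells lacking enzyme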
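Test system: recombinant IMP-1 enzyme, purified / Medium: HEPES buffer pH 7.1 with ZnSO4 and Brij 35 / Doses: single dose, 5.6 µM / Times: 25 °C, 15 min preincubation, 25 min reaction / Detection: Epi-absorbance via hydrolysed-nitrocefin quenching of white-plate fluorescence, 480/530 nm, EDTA stop / Evaluation: percent inhibition from optical density relative to buffer-blank wells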
core dimer inh = blocks dimerization of HCV core protein. TR-FRET GST/Flag-core106 dimerization, 1536-well. inhibition, % at 5 µM. hit rate 0.33% among 300,000;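 active means inhibition above the mean of all tested compounds plus 3 SD, set per screening campaign, cut at about 45% in these data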
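System: GST/Flag-tagged HCV core106 proteins. Incubation: compound-protein-antibody incubation 4 h at 22.5 °C. Technique: HTRF with 340 nm excitation, 617/671 nm emission. Medium: KF-containing HEPES buffer, pH 7.45, DTT, CHAPS, BSA. Read-out: inhibition (%) from 671 over 617 nm ratio. Also added: Eu(K)-anti-GST 90 ng/mL plus XL665-anti-Flag 1 µg/mL.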
VIM-2 inhibitor = blocks Pseudomonas aeruginosa VIM-2 metallo-beta-lactamase. purified VIM-2, nitrocefin hydrolysis, epi-absorbance fluorescence. inhibition, % at 5.6 µM. hit rate 0.89% among 290,000. AID 1527;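 active means inhibition above the mean of all tested compounds plus 3 SD, cutoff set per screening run, cut at about 7.5% in these data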;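 further: red hydrolysis product quenches plate fluorescence so inhibitors raise well fluorescence; 0% = enzyme with DMSO and 100% = DMSO without enzyme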
SUMO HTRF inh = blocks human SUMOylation mediated by UBC9. P63279. HTRF SUMOylation assay, SAE1/SAE2 + UBC9, in vitro. inhibition, % at 35 µM. hit rate 0.36% among 290,000; in the data active means inhibition above about 50%, passing the limit was not always enough
Target sequence (P63279 whole entry, looked up): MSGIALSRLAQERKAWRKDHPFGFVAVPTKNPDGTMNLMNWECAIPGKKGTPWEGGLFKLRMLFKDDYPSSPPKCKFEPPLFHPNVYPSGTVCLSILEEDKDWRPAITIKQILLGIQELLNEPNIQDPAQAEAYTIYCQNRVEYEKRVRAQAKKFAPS
PHOSPHO1 inh = blocks human PHOSPHO1 phosphatase activity; recombinant PHOSPHO1, absorbance phosphatase assay; hit rate 1.1% among 290,000; inhibition, % at 13.3 µM; AID 1565; in the data active means inhibition above about 60%
Target sequence (Q8TCT1 whole entry, looked up): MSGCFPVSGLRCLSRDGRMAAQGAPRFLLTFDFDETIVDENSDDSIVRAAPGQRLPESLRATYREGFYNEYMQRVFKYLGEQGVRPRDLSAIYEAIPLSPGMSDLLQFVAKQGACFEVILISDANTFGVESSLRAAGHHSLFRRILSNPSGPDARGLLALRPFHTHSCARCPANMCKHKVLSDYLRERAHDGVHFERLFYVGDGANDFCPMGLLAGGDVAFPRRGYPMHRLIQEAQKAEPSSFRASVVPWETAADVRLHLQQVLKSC
The depositor's hits bear a star; nt = no result given; ! = a repeat was not active.

SMILES	NS3 helicase inh	IMP-1 inh	core dimer inh	VIM-2 inhibitor	SUMO HTRF inh	PHOSPHO1 inh
COc1ccccc1Nc1nc(-c2sc(NC(=O)c3cccc(Cl)c3)nc2C)cs1	-8	-2	-20	-2	-5	-66
CC1(C)Cc2c(C#N)c(N3CCN(C(=O)c4ccccc4Cl)CC3)nc(-c3ccco3)c2CS1	28	1	81*	-3	34	49
COc1ccc(-c2nnc(SCc3csc(N)n3)n2C)cc1	-4	-6	-1	-3	9	73*
CC(C)[C@H](NC(N)=O)C(=O)Nc1ccc(F)c(Cl)c1	-9	-1	-1	4	14	-3
CCn1c(=N)c(C(=O)NCc2cccnc2)cc2c(=O)n3cccc(C)c3nc21	nt	nt	nt	nt	15	20
Cc1ccc(CCNC(=O)C2CCN(S(=O)(=O)c3cccc4nsnc34)CC2)cc1	-3	4.9*	-3	-2	14	-4
Cc1ccc(-c2n[nH]c(=S)n2/N=C/C=C/c2ccccc2[N+](=O)[O-])cc1	0	-3	8	-5	36	99*
COc1ccc(S(=O)(=O)N(C)C2(C)CCS(=O)(=O)C2)cc1OC (stereo unspecified)	nt	nt	-3	nt	nt	nt
O=C(COc1ccc([N+](=O)[O-])cc1)Nc1ccc2c(c1)nc1n2CCOC1	4	-3	5	-1	18	24
COCCn1c(=N)c(C(=O)NCCc2ccccc2)cc2c(=O)n3cccc(C)c3nc21	8	-2	1	-3	nt	nt
COc1cc(S(=O)(=O)n2cnc3ccccc32)ccc1Br	-8	-3	2	-1	-2	3
CC1=CC(C)(C)Nc2ccc(OC(=O)CN3C(=O)c4ccccc4C3=O)cc21	1	0	-17	1	-7	-10
O=S(=O)(Nc1cc(Sc2ncn[nH]2)c(O)c2ccccc12)c1ccccc1	10	-1	nt	5	92*	2
C=CCn1c(C)cc(-c2csc(N)n2)c1C	4	-7	-1	-1	42	98*
COc1ccc(-c2cnc(SCC(=O)Nc3cc(C)on3)n2Cc2ccco2)cc1	-2	-3	10	-3	-15	-38
O=C(O)c1ccccc1NC(c1ccccc1)c1ccc(Cl)cc1 (stereo unspecified)	14	-2	7	0	36	-5
Cc1ccc2c(SCC(=O)NCc3ccco3)nc(-c3ccc(F)cc3)nc2c1	2	-3	14	-3	59*	13
COc1ccc(/C=C2/SC(=S)N(CCC(=O)N3CCN(C)CC3)C2=O)cc1	-68	-1	5	4	-11	18
O=C(c1ccco1)N1CCN(Cc2nc(Cc3ccccc3)no2)CC1	4	-2	-1	-2	5	60*
COC(=O)[C@H]1[C@H](c2ccccc2)[C@H](C(=O)OC)O[C@H]1c1ccccc1	nt	nt	-3	nt	nt	nt
CC(=O)N1N=C(c2cccc(Cl)c2)OC1c1ccc(C(C)C)cc1 (stereo unspecified)	2	-2	10	-6	3	2
CCOC(=O)Cc1csc(NC(=O)c2csc(C)c2)n1	4	-3	0	-4	-6	4
O=C(COC(=O)C1CC2C=CC1C2)NCc1ccc(F)cc1 (stereo unspecified)	-3	-2	-11	1	1	-5
Cn1c(=O)[nH]c(=O)c2c1nc1n2CC(O)CN1c1ccccc1 (stereo unspecified)	13	1	-12	4	-4	-12
CCOc1ccc(C/C(O)=C2\C(=O)CC(C)(C)CC2=NCC(=O)O)cc1OCC	-10	0	-4	-2	12	-1
SMILES	NS3 helicase inh	IMP-1 inh	core dimer inh	VIM-2 inhibitor	SUMO HTRF inh	PHOSPHO1 inh
O=C(c1ncn[nH]1)N1CCN(c2nc(-c3ccccc3)cs2)CC1	3	0	-4	-3	-2	99*
Cc1ccc2nc3c(cc(C(=O)NCC4CCCO4)c(=N)n3C3CCCC3)c(=O)n2c1 (stereo unspecified)	15	-5	-7	7.9*	34	4
CCOC(=O)CSc1nnc2c3ccccc3n(CC)c2n1	-1	-3	-5	7.9*	8	25
CC(=O)COc1ccc2oc(=O)cc(-c3cc4ccccc4o3)c2c1	13	-2	12	8.3*	18	-21
O=C(c1ccco1)N1CCN(S(=O)(=O)c2c(Cl)cccc2Cl)CC1	5	-2	8	-3	13	8
COc1cc(C(=O)NS(=O)(=O)c2ccccc2C)ccc1Cc1cn(C)c2ccc(NC(=O)OC3CCCC3)cc12	7	1	-132	-1	72*	-32
Cc1cccc(NC(=O)C(Cc2ccccc2)c2nn[nH]n2)c1C (stereo unspecified)	-10	-3	-8	-3	-1	3
CCC(N1CCOC1=O)S(=O)(=O)c1ccc(C)cc1 (stereo unspecified)	2	-6	0	-2	-5	93*
Cc1[nH]c(=O)cc2ccccc12	18	-2	3	-3	-14	94*
Cc1ccc2ccc3ccc(C)nc3c2n1	3	0	-4	8.6*	-105	5
NCc1cc2c3c(c1)CCCN3CCC2	-10	-2	-2	9.0*	31	11
COc1cccc(C(=O)NCCS(=O)(=O)N2CCN(C(=O)c3ccco3)CC2)c1	nt	nt	0	nt	nt	nt
COc1ccc(Oc2ccc3c(C(F)(F)F)cc(C(F)(F)F)nc3n2)cc1	2	-2	-3	-1	-30	23
NC(=O)[C@H]1CC2(CC(c3cccc(NC(=O)CC(c4ccccc4)c4ccccc4)c3)=NO2)CN1C(=O)c1ccccc1C(=O)c1ccccc1 (stereo partly specified)	nt	nt	46*	nt	-14	26
CCc1cc(=O)oc2c3c(cc(OCC(=O)NCc4ccco4)c12)OC(C)(C)CC3	17	1	2	4	24	13
O=C(CSc1nc(=O)n2ccccc2n1)N1N=C(c2cccs2)CC1c1ccc(F)cc1 (stereo unspecified)	nt	nt	9	nt	nt	nt
Cc1nc(-c2cccnc2)sc1C(=O)N/N=C/c1ccccc1Cl	0	0	2	2	-2	46
COc1ccc(C(CNC(=O)CSc2ccc(Br)cc2C)N2CCOCC2)cc1 (stereo unspecified)	nt	nt	1	nt	nt	nt
CCOc1ccccc1N(CC(=O)OC)S(C)(=O)=O	-5	4.9*	4	-2	23	6
CCn1c(COc2ccccc2C)nnc1SCC(=O)CC(=O)Nc1ccccc1OC	0	-6	7	-4	22	-25
